For 5 compounds, Ki, IC50 and Inhibition results are on record in ChEMBL document CHEMBL1134769, “Potent and selective nonpeptide inhibitors of caspases 3 and 7” (J Med Chem, 2001).

Some results are limits rather than exact numbers.

Assay [1] addresses T1, Caspase-4 (Homo sapiens, UniProt P49662).
T1 sequence (P49662 whole entry): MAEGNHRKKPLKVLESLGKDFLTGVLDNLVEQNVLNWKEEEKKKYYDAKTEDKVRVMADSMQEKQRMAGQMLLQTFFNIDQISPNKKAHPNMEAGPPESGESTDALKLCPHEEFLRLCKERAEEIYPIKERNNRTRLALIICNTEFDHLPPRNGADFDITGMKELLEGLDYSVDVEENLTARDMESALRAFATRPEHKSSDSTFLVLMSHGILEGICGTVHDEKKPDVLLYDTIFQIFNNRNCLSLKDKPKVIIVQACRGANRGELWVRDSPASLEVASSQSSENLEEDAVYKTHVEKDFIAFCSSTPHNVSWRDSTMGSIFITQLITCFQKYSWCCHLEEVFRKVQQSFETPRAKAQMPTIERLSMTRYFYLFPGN
The assay can be described thus: Inhibitory activity against caspase-4. The note with it: read-out: Ki app. In a few lines: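 Recombinant full-length human caspase 4, ~10 units/assay, in potassium acetate pH 5.8 with 1 mM EDTA, 10% sucrose, 0.1% CHAPS and 5 mM β-mercaptoethanol. Substrate 100 μM Ac-LEED-AMC. Read at 360/460 nm, 30 °C, 5% final DMSO. Single-dose screen (typically 5–50 μM), then IC50 curves for actives.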

For assay [2], the target named is T2, Caspase-3 (Homo sapiens, UniProt P42574).
T2 sequence (P42574 whole entry): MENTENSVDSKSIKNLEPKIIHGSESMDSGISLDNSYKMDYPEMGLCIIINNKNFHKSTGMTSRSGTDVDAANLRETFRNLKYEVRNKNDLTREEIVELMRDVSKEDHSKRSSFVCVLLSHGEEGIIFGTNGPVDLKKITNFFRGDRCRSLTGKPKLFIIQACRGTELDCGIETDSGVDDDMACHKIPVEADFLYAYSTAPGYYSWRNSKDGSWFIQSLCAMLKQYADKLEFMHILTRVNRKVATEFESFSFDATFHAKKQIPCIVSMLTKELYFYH
The assay can be described thus: Inhibition of recombinant human caspase-3.

Assay [3] has as its target T3, Caspase-1 (Homo sapiens, UniProt P29466).
T3 sequence (P29466 whole entry): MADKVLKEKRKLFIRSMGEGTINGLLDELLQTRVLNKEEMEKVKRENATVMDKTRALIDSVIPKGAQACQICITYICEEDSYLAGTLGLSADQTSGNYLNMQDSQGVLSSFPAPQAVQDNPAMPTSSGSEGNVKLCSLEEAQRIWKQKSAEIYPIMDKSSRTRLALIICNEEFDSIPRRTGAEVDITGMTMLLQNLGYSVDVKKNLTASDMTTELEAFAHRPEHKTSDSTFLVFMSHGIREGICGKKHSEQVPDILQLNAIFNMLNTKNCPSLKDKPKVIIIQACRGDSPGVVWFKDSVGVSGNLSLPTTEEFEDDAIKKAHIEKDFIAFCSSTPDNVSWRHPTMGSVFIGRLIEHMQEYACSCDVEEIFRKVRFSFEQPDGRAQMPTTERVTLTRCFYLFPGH
The assay can be described thus: Inhibitory activity against caspase-1. The note with it: read-out: Ki app. The gist of the method:
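Recombinant full-length human caspase 1, ~10 units/assay, in 25 mM K+HEPES pH 7.5 with 10% sucrose, 0.1% CHAPS and 5 mM β-mercaptoethanol. Substrate 10 μM Ac-YVAD-AMC. AMC read at 360/460 nm, 30 °C, with 5% final DMSO. Single-dose screen (typically 5–50 μM), followed by IC50 curves for active compounds.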

For assay [4], the target named is T4, Caspase-9 (Homo sapiens, UniProt P55211).
T4 sequence (P55211 whole entry): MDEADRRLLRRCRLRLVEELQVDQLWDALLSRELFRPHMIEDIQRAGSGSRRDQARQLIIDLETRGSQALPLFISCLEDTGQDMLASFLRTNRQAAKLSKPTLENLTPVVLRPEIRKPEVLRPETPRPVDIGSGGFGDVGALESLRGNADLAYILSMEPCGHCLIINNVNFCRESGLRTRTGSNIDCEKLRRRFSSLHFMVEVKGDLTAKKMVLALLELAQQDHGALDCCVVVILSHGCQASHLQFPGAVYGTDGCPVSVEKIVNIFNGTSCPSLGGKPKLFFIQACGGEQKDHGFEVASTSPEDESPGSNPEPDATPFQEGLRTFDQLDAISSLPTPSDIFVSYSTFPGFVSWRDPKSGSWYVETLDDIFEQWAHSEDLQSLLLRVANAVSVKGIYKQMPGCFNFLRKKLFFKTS
The assay can be described thus: Inhibitory activity against Caspase-9. The note with it: read-out: Ki app.

Assay [5] has as its target T2, Caspase-3. The assay can be described thus: Inhibitory activity against caspase-3. As to conditions: read-out: Ki app. The gist of the method:
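Recombinant full-length human caspase 3 or 7, ~10 units/assay (1 unit = 1 pmol AMC/min). Substrate 10 μM Ac-DEVD-AMC. AMC fluorescence at 360/460 nm, 30 °C, with 5% final DMSO. Single-dose screen (typically 5–50 μM), then IC50 curves; repeated IC50s had CVs typically <30%.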

Assay [6] concerns the target T5, Caspase-2 (Homo sapiens, UniProt P42575).
T5 sequence (P42575 whole entry): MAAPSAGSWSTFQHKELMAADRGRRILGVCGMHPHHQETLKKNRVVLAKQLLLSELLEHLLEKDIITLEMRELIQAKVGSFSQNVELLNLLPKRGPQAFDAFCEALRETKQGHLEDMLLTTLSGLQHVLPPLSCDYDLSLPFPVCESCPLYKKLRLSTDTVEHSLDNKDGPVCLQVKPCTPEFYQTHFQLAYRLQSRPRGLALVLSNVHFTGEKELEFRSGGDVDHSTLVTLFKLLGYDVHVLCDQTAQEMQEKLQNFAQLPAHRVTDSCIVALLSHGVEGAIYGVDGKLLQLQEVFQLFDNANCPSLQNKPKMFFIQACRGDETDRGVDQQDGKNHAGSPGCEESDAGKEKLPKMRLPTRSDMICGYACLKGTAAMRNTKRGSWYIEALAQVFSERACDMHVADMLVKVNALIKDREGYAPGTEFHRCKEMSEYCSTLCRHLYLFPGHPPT
The assay can be described thus: Inhibitory activity against caspase-2. As to conditions: read-out: Ki app. In a few lines:
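Recombinant full-length human caspase 2 (~10 units/assay) in 50 mM sodium acetate pH 6.2 with 10% glycerol, 0.25 mM EDTA and 5 mM β-mercaptoethanol. Substrate 25 μM Ac-VDVAD-AMC. Fluorescence at 360/460 nm, 30 °C, final DMSO 5%. Compounds screened at a single dose (typically 5–50 μM), then full IC50 curves where activity was seen.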

Assay [7] deals with C20/A4. The assay can be described thus: In vitro inhibition of Chondrocyte cell line C20/A4 apoptosis at 25 uM of compound. It is filed as functional, Homo sapiens. In a few lines:
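Immortalized human chondrocyte line C20/A4 seeded at 20 000 cells/well overnight, then exposed 24 h to 4 μg/mL camptothecin with or without compound. Floating and adherent cells combined and lysed 30 min at 4 °C, then clarified at 14000g. Mono- and oligonucleosome DNA fragments measured by cell death ELISA; result expressed as % inhibition of apoptosis.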

For assay [8], the system named is Jurkat (Homo sapiens). The assay can be described thus: In vitro inhibition of Jurkat cell apoptosis at 10 uM of compound.
The subject of assay [9] is Jurkat (Homo sapiens). The assay can be described thus: In vitro inhibition of Jurkat cell apoptosis at 50 uM of compound.

For `CN(CC1CCCN1S(=O)(=O)c1ccc2c(c1)C(=O)C(=O)N2)c1ccccc1` (stereo unspecified), the Ki in [1] was > 50 µM; in assay [3] it was > 50 µM; in [4], > 50 µM; in assay [5], 12 µM; in [6], 11 µM. For the same compound, the IC50 in assay [2] is 5.5 µM.

In the case of `O=C1Nc2ccc(S(=O)(=O)N3CCC[C@H]3COc3ccccc3)cc2C1=O`, the Ki in assay [1] turned out to be 33 µM; in assay [3] it was 17 µM; in [4], 1.2 µM; in assay [5], 0.015 µM; in assay [6], 4.9 µM. The IC50 in assay [2] was found to be 0.044 µM. The Inhibition worked out at 83% in [7], 51% in assay [8] and 82% in assay [9].

On to `O=C1C(=O)N(Cc2ccccc2)c2ccc(S(=O)(=O)N3CCC[C@H]3COc3ccccc3)cc21`, for which the Ki is > 5 µM in assay [1]; > 5 µM in assay [3]; 0.12 µM in assay [4]; 0.0012 µM in assay [5]; 4 µM in assay [6]. Also, the concentration for half-maximal inhibition (IC50) in assay [2] amounted to 0.0025 µM. The Inhibition in assay [7] is 84%; in assay [8], 27%; in assay [9], 47%.

Regarding `COC[C@@H]1CCCN1S(=O)(=O)c1ccc2c(c1)C(=O)C(=O)N2`, the Ki in [1] was > 25 µM; in assay [3] it was > 25 µM; in assay [4] it was 1.1 µM; in [5], 0.06 µM; in assay [6] it was > 25 µM. In addition, the concentration for half-maximal inhibition (IC50) in [2] came to 0.12 µM. For the same compound, the Inhibition is reported as 22% in assay [8] and 54% in assay [9].

As for `O=C1Nc2ccc(S(=O)(=O)N3CCC[C@H]3CNc3ccccc3)cc2C1=O`, the Ki was 30 µM in assay [1]; 21 µM in assay [3]; 0.85 µM in [4]; 0.019 µM in assay [5]; 6.5 µM in assay [6]. In addition, in assay [2], the IC50 amounted to 0.031 µM. Moreover, the Inhibition in [7] is on record as 96%; in assay [8] it was 8%; in assay [9], 61%.

Usually IC50 stands for the concentration needed to halve the response being measured. For orientation: Inhibition means how much of the control response was suppressed. A higher Inhibition goes with strong suppression.
